Assay results reported in ChEMBL document CHEMBL3808379, “Isouronium and N-hydroxyguanidinium derivatives as Cell growth inhibitors: A comparative study” (Eur J Med Chem, 2016).
Blank lines part the entries; values can stand above or below the molecule they belong to. The source made the active and inactive calls. No cut-off for these calls is given here.

Legend:
[1] = system: HL-60; experiment: Induction of mitochondrial membrane depolarization in human HL60 cells at 50 to 100 uM after 48 hrs by JC1 staining-based flow cytometric analysis relative to vehicle control; format: functional, cell-based
Summary of the method: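 HL-60 cells at 200,000 cells/mL exposed 48 h to 0, 50 or 100 μM. Washed in PBS and stained with JC-1 (5 μM) 30 min at 37 °C. Resuspended in ice-cold PBS and read by flow cytometry: excitation 488 nm, emission 535 (green) and 595 nm (red). Rising green:red ratio scored as ΔΨm loss; % cells with loss reported. Mean ± SEM, ≥3 experiments.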

[2] = system: HL-60; experiment: Induction of apoptosis in human HL60 cells assessed as caspase 3/7 activation at 50 to 100 uM after 48 hrs by caspase-glo luminescence assay relative to vehicle control; format: functional, cell-based
Summary of the method: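 HL-60 cells seeded at 20,000 cells/100 μl and treated 48 h with 0, 50 or 100 μM. Viability first measured by AlamarBlue. Cells then lysed with an equal volume of Caspase-Glo 3/7 reagent, shaken 1 h at room temperature in darkness, and luminescence read. Luminescence normalised to viability. Mean ± SEM, ≥3 experiments; P<0.05 taken as significant.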

[3] = Cytotoxicity against human MCF10A cells assessed as cell viability reduction at 50 to 100 uM incubated for 72 hrs by alamar blue-based fluorimetric assay; details: mcf-10a
Summary of the method: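 MCF-10A cells, 2000 per well, were allowed to attach for 24 h, then treated with 50 or 100 µM or with 1% ddH2O vehicle for 72 h. AlamarBlue (10% v/v) was added for 4.5 h at 37 °C in the dark and fluorescence read at ex 544/em 590 nm. Viability is expressed as % of vehicle after blank subtraction; mean ± S.E.M., ≥3 experiments.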

[4] = Cytotoxicity against mouse NIH/3T3 cells assessed as cell viability reduction at 50 to 100 uM incubated for 72 hrs by alamar blue-based fluorimetric assay; details: nih3t3, 72 h
Summary of the method: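 NIH/3T3 cells seeded at 10,000 cells/mL and left 24 h at 37 °C before treatment. Compound at 50 or 100 μM final for 72 h, vehicle 1% (v/v) ddH2O. AlamarBlue 10% (v/v) then added for 4.5 h in darkness at 37 °C. Fluorescence read at ex 544/em 590 nm, blank subtracted, expressed as % of vehicle control. Mean ± S.E.M., at least 3 experiments.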

[5] = system: HL-60; experiment: Induction of apoptosis in human HL60 cells at 100 uM after 72 hrs by propidium iodide staining-based flow cytometric analysis; format: functional
Summary of the method: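 HL-60 cells seeded at 200,000 cells/mL and treated 72 h, vehicle 1% (v/v) ddH2O. Harvested by centrifugation, fixed overnight in ice-cold 70% EtOH/PBS at −20 °C, then PI-stained 30 min at 37 °C. Flow cytometry of 10,000 gated events. Apoptosis taken from pre-G1 (<2N DNA) peak. Mean ± S.E.M., ≥3 experiments.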

[6] = Cytotoxicity in human MCF10A cells assessed as induction of apoptosis at 50 to 100 uM after 72 hrs by propidium iodide staining-based flow cytometric analysis; format: cell-based; details: mcf-10a
Summary of the method: (§1)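 Cells seeded at 6000 cells per cm² and left 24 h, then given compound at 50 or 100 μM or vehicle (1% ddH2O) for 72 h. Trypsinised, fixed overnight at −20 °C in ice-cold 70% EtOH/PBS, then PI-stained 30 min at 37 °C. 10,000 gated events per sample. Sub-diploid (<2N, M1) cells scored as apoptotic. Mean ± S.E.M., ≥3 experiments.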

[7] = Cytotoxicity in mouse NIH/3T3 cells assessed as induction of apoptosis at 50 to 100 uM after 72 hrs by propidium iodide staining-based flow cytometric analysis; format: cell-based; details: nih3t3, 72 h; summary of the method: as §1
[8] = Binding affinity to salmon sperm DNA assessed as increase in thermal melting temperature by spectrophotometric analysis; details: Salmonidae
[9] = Cytotoxicity against human HL60 cells assessed as cell viability reduction incubated for 72 hrs by alamar blue assay; format: functional, cell-based; details: HL-60, 72 h
Summary of the method: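 HL-60 cells in log phase, 40,000 per well, were treated in triplicate with compound at 10–100 µM (final, 1:100 from ddH2O stocks) or 1% ddH2O vehicle for 72 h at 37 °C. AlamarBlue was then added for 4.5 h in the dark and fluorescence read at ex 544/em 590 nm. Viability is blank-subtracted and expressed as % of vehicle. IC50 comes from a sigmoidal fit; ≥3 independent experiments.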

[10] = Cytotoxicity against human Kelly cells assessed as cell viability reduction incubated for 72 hrs by alamar blue assay; format: functional, cell-based
Summary of the method: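 Kelly cells, 6000 per well, were allowed to attach for 24 h, then treated in triplicate at 0.1–100 µM final or with ddH2O vehicle for 72 h at 37 °C. AlamarBlue was added for 4.5 h in the dark and fluorescence read at ex 544/em 590 nm. Blank-subtracted % of vehicle; IC50 from a sigmoidal dose-response fit; ≥3 independent experiments.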

[11] = Cell cycle arrest in human HL60 cells assessed as accumulation at pre-G1 phase at 50 uM after 24 hrs by propidium iodide staining-based flow cytometric analysis (reference value: 0.81 +/- 0.11%); format: functional; details: HL-60
[12] = Cell cycle arrest in human HL60 cells assessed as accumulation at pre-G1 phase at 50 uM after 48 hrs by propidium iodide staining-based flow cytometric analysis (reference value: 1.41 +/- 0.32%); format: functional; details: HL-60
[13] = Cell cycle arrest in human HL60 cells assessed as accumulation at pre-G1 phase at 50 uM after 72 hrs by propidium iodide staining-based flow cytometric analysis (reference value: 2.21 +/- 0.57%); format: functional; details: HL-60
[14] = Cell cycle arrest in human HL60 cells assessed as accumulation at G0/G1 phase at 50 uM after 24 hrs by propidium iodide staining-based flow cytometric analysis (reference value: 56.05 +/- 1.4%); format: functional; details: HL-60
[15] = Cell cycle arrest in human HL60 cells assessed as accumulation at G0/G1 phase at 50 uM after 48 hrs by propidium iodide staining-based flow cytometric analysis (reference value: 58.77 +/- 2.33%); format: functional; details: HL-60
[16] = Cell cycle arrest in human HL60 cells assessed as accumulation at G0/G1 phase at 50 uM after 72 hrs by propidium iodide staining-based flow cytometric analysis (reference value: 59.5 +/- 1.5%); format: functional; details: HL-60
[17] = Cell cycle arrest in human HL60 cells assessed as accumulation at S phase at 50 uM after 24 hrs by propidium iodide staining-based flow cytometric analysis (reference value: 24.46 +/- 1.15%); format: functional; details: HL-60
[18] = Cell cycle arrest in human HL60 cells assessed as accumulation at S phase at 50 uM after 48 hrs by propidium iodide staining-based flow cytometric analysis (reference value: 24.29 +/- 1.37%); format: functional; details: HL-60
[19] = Cell cycle arrest in human HL60 cells assessed as accumulation at S phase at 50 uM after 72 hrs by propidium iodide staining-based flow cytometric analysis (reference value: 23.58 +/- 1.38%); format: functional; details: HL-60
[20] = Cell cycle arrest in human HL60 cells assessed as accumulation at G2/M phase at 50 uM after 24 hrs by propidium iodide staining-based flow cytometric analysis (reference value: 16.73 +/- 0.59%); format: functional; details: HL-60
[21] = Cell cycle arrest in human HL60 cells assessed as accumulation at G2/M phase at 50 uM after 48 hrs by propidium iodide staining-based flow cytometric analysis (reference value: 11.35 +/- 1.05%); format: functional; details: HL-60
[22] = Cell cycle arrest in human HL60 cells assessed as accumulation at G2/M phase at 50 uM after 72 hrs by propidium iodide staining-based flow cytometric analysis (reference value: 10.53 +/- 0.81%); format: functional; details: HL-60
[23] = Cell cycle arrest in human HL60 cells assessed as accumulation at polyploid Gn phase at 50 uM after 24 hrs by propidium iodide staining-based flow cytometric analysis (reference value: 2.96 +/- 0.79%); format: functional; details: HL-60
[24] = Cell cycle arrest in human HL60 cells assessed as accumulation at polyploid Gn phase at 50 uM after 48 hrs by propidium iodide staining-based flow cytometric analysis (reference value: 3.02 +/- 0.56%); format: functional; details: HL-60
[25] = Cell cycle arrest in human HL60 cells assessed as accumulation at polyploid Gn phase at 50 uM after 72 hrs by propidium iodide staining-based flow cytometric analysis (reference value: 3.43 +/- 0.48%); format: functional; details: HL-60
[26] = Dissociation constant, pKa of the compound in 10 mM sodium phosphate buffer at pH 2 by UV spectroscopic analysis; format: physicochemical

ΔTm [8]: 2 °C
Structure (SMILES): N=C(N)Oc1ccc(Sc2ccc(O)cc2)cc1
Activity [1]: Active
Activity [2]: Active
Activity [3]: Non-toxic
Activity [4]: Toxic
Activity [5]: 63.6%
Activity [6]: Non-toxic
Activity [7]: Non-toxic
IC50 [9]: 52.9 µM
IC50 [10]: 33.9 µM
Activity [11]: 9%
Activity [12]: 55.5%
Activity [13]: 39.9%
Activity [14]: 11.2%
Activity [15]: 12.7%
Activity [16]: 18.2%
Activity [17]: 14.9%
Activity [18]: 10.4%
Activity [19]: 16.2%
Activity [20]: 52.4%
Activity [21]: 5.98%
Activity [22]: 8.67%
Activity [23]: 11.6%
Activity [24]: 15.3%
Activity [25]: 15.8%

ΔTm [8]: 5 °C
pKa [26]: 10.4
Structure (SMILES): N=C(N)Oc1ccc(Oc2ccc(OC(=N)N)cc2)cc1
IC50 [9]: > 100 µM
